Test results reported in article PMC10549240 (RSC Chemical Biology, 2023).

Tests used:
Bio-PepK-StA [1] = assay type: binding; conditions: C-terminal truncation of Fluo-PepE, Fig. 3A
In short: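 Fluorescein-labelled PepE variants truncated at the C-terminus (50 nM in water) were mixed 1:1 with serial dilutions of biotin-PepK/streptavidin complex starting at 20 μM. No activation was used. Fluorescence polarization was measured after 30 min (485 nm excitation, 535 nm emission). The read-out was the Δpolarization relative to samples without biotinylated peptide/streptavidin.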

Bio-PepK-StA [2] = assay: Flupol binding assay after Bind&Bite reaction; conditions: covalently stabilized by Bind&Bite, Fig. 3B
In short: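 Equal volumes were mixed with serially diluted biotin-PepK/streptavidin complex starting at 20 μM. Fluorescence polarization was read after 30 min (ex 485/em 535 nm). The read-out was Δpolarization versus samples without biotinylated peptide/streptavidin.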

Env(wt) = assay: Bind&Bite reaction with Env; design: species or system HIV-1; conditions: DMEM with 10% FCS
In short: (§1)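 Env trimers (wild-type or C-terminal G4S-PepK fusion) were expressed in FreeStyle 293-F cells and lectin-purified. Biotinylated PepE was either activated in situ (7.1 μM with 71 μM EDC and 177.5 μM NHS, 30 min RT) or used as pre-activated, HPLC-purified NHS ester. It was added 1:10 to Env at 71 nM final in DMEM/10% FCS, giving final peptide 710, 71, 7.1 or 0.71 nM. Mixtures were incubated 30 min RT, run on reducing 10% SDS-PAGE, and blotted. Blots were probed with streptavidin-HRP or goat anti-gp120/anti-goat HRP, with ECL detection.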

Env-PepK = assay: Bind&Bite reaction with Env-PepK in DMEM/10% FCS, SDS-PAGE and Western Blot; design: species or system HIV-1; conditions: Env-PepK 71 nM in DMEM with 10% FCS; 30 min RT; streptavidin-HRP blot
In short: as §1

Substance	affinity of the non-covalent interaction with full-length PepK (Bio-PepK-StA [1])	also measured
Fluo-Aoa-EIAALEREIAALEREIAAL-NH2 [PepE(-2C)]	very similar to full-length PepE	
Fluo-Aoa-EIAALEREIAALEREIAALE-NH2 [PepE(-1C)]	very similar to full-length PepE	
Fluo-Aoa-EIAALEREIAALER-NH2 [PepE(-7C)]	complete loss of binding	concentrations at which the peptide binds to full-length PepK (Bio-PepK-StA [2]): submicromolar
Ac-EIAALEREIAALEREIAALER-Aoa-Aoa-Lys(Bio)-NH2 [PepE-Bio]		off-target reaction with other components of the medium, in situ activated (Env(wt); in situ activated (EDC/NHS), Fig. 4C): considerable off-target reaction; off-target reactions, pre-activated, purified (Env(wt); pre-activated, purified PepE-Bio, Fig. 4D): largely eliminated; reaction with the PepK tag of Env-PepK (Env-PepK): selective reaction
Fluo-Aoa-EIAALEREIAALERE-NH2 [PepE(-6C)]	complete loss of binding	
